# In ChEMBL document CHEMBL1629439, “High-throughput identification of antibacterials against methicillin-resistant Staphylococcus aureus (MRSA) and the transglycosylase” (Bioorg Med Chem, 2010):
# Columns and labels:
# [1] = tested on: Staphylococcus aureus; experiment: Antimicrobial activity against methicillin-resistant Staphylococcus aureus isolate NTUH4722 after 18 to 24 hrs by alamar blue assay; assay type: functional
# Procedure, shortened: (§1)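 Broth microdilution per NCCLS standard, Mueller-Hinton broth, 8-point twofold dilutions; exponentially growing cells at 5 10^5 cells/ml with compound, 18–24 h at 37 C; 20% Alamar blue added, fluorescence read; MIC90 taken as lowest concentration preventing at least 90% growth.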
# [2] = tested on: Staphylococcus aureus; experiment: Antimicrobial activity against oxacillin- and methicillin-resistant Staphylococcus aureus isolate Sa-OXA-R2 after 18 to 24 hrs by alamar blue assay; assay type: functional; procedure, shortened: as §1
# [3] = tested on: Pseudomonas aeruginosa; experiment: Antimicrobial activity against Pseudomonas aeruginosa ATCC 25619 after 18 to 24 hrs by alamar blue assay; assay type: functional; details: Pseudomonas aeruginosa, ATCC 25619; read-out: MIC
# Procedure, shortened: (§2)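 Broth microdilution per NCCLS in Mueller-Hinton broth, 8-point twofold dilutions, 384-well format. Exponential-phase cells at 5 × 10^5 cells/ml incubated with compound 18–24 h at 37 °C, then 20% Alamar blue added and fluorescence read. MIC90 taken as the lowest concentration preventing at least 90% bacterial growth.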
# [4] = tested on: Staphylococcus aureus; experiment: Antimicrobial activity against Staphylococcus aureus ATCC 29213 after 18 to 24 hrs by alamar blue assay
# [5] = tested on: Stenotrophomonas maltophilia; experiment: Antimicrobial activity against Stenotrophomonas maltophilia ATCC 13637 after 18 to 24 hrs by alamar blue assay; assay type: functional; details: Stenotrophomonas maltophilia, ATCC 13637; read-out: MIC; procedure, shortened: as §2
# [6] = tested on: Escherichia coli; experiment: Antimicrobial activity against Escherichia coli ATCC […] after 18 to 24 hrs by alamar blue assay; assay type: functional; details: Escherichia coli; read-out: MIC; procedure, shortened: as §2
# [7] = tested on: Staphylococcus aureus; experiment: Antimicrobial activity against methicillin-resistant Staphylococcus aureus ATCC 33592 after 18 to 24 hrs by alamar blue assay; assay type: functional; details: Staphylococcus aureus, ATCC 33592; read-out: MIC; procedure, shortened: as §1
# [8] = tested on: Bacillus subtilis; experiment: Antimicrobial activity against Bacillus subtilis ATCC 23857 after 18 to 24 hrs by alamar blue assay; assay type: functional; procedure, shortened: as §2
# [9] = tested on: Serratia marcescens; experiment: Antimicrobial activity against Serratia marcescens ATCC 14756 after 18 to 24 hrs by alamar blue assay; assay type: functional; details: Serratia marcescens, ATCC 14756; read-out: MIC; procedure, shortened: as §2
# [10] = tested on: Acinetobacter baumannii; experiment: Antimicrobial activity against Acinetobacter baumannii ATCC 49139 after 18 to 24 hrs by alamar blue assay; assay type: functional; details: Acinetobacter baumannii, ATCC 49139; read-out: MIC; procedure, shortened: as §2
# [11] = tested on: Mycolicibacterium smegmatis; experiment: Antimicrobial activity against Mycobacterium smegmatis BCRC 11565 after 18 to 24 hrs by alamar blue assay; assay type: functional; details: Mycolicibacterium smegmatis, BCRC 11565; read-out: MIC; procedure, shortened: as §2
Compound,MIC [1] [µg/mL],MIC [2] [µg/mL],MIC [3] [µg/mL],MIC [4] [µg/mL],MIC [5] [µg/mL],MIC [6] [µg/mL],MIC [7] [µg/mL],MIC [8] [µg/mL],MIC [9] [µg/mL],MIC [10] [µg/mL],MIC [11] [µg/mL]
Cc1c(CC(=O)NCCCC(=O)O)c(=O)oc2c(C)c3occ(-c4ccc(Cl)cc4)c3cc12,2.5,2.5,> 256,2.5,> 256,> 256,2.5,> 64,> 256,> 256,1
O=C(Nc1nnc(-c2ccc(F)cc2)o1)c1cccc(Br)c1,1,1,> 256,2,> 256,> 256,0.5,0.5,> 256,> 256,0.5
CCC1Sc2ccc(S(=O)(=O)Nc3ccc(C)cc3C)cc2NC1=O (stereo not given),4,> 64,> 256,1,> 256,> 256,8,< 0.03,> 256,> 256,> 64
Cc1c(CC(=O)N[C@@H](CCCNC(N)=O)C(=O)O)c(=O)oc2c(C)c3occ(-c4ccc(Cl)cc4)c3cc12,2.5,2.5,> 256,1.25,> 256,> 256,2.5,> 64,> 256,> 256,1
CCc1cc(O)nc(N2NC(C)=CC2NC(=O)c2ccccc2Cl)n1 (stereo not given),1.2,1.2,> 256,1.2,> 256,> 256,1.2,0.25,> 256,> 256,0.25
CCCc1cc(O)nc(N2NC(C)=CC2NC(=O)c2ccccc2)n1 (stereo not given),8,8,> 256,2,> 256,> 256,8,0.25,> 256,> 256,0.25
O=c1c2ccccc2nc(/C=C/c2ccc([N+](=O)[O-])o2)n1CCCO,2,2,2,2,> 256,16,2,< 0.03,> 256,> 256,1
O=C(Nc1nnc(-c2ccc(F)cc2)o1)c1cccc(C(F)(F)F)c1,1,4,> 256,0.5,> 256,> 256,0.5,0.5,> 256,> 256,0.5
CC1=CC(NC(=O)C(C)Oc2ccccc2)N(c2nc(C)c(C)c(O)n2)N1 (stereo not given),1,1,> 256,1,> 256,> 256,0.25,0.25,> 256,> 256,0.25
O=C1c2ccc([N+](=O)[O-])c3c([N+](=O)[O-])ccc(c23)C(=O)N1c1ccccc1,1.25,1.25,> 256,2.5,> 256,> 256,2.5,4,> 256,> 256,4
CCCc1cc(O)nc(N2NC(C)=CC2NC(=O)c2ccccc2F)n1 (stereo not given),1,1,> 256,2,> 256,> 256,0.5,0.25,> 256,> 256,0.25
O=C(CCN1C(=O)c2cccc3cccc(c23)C1=O)N1CCN(C/C=C/c2ccccc2)CC1,4,0.25,> 256,0.5,> 256,> 256,1,4,> 256,> 256,4
O=C(Nc1cc(Cl)ccc1Cl)c1cc(Cl)cc(Cl)c1O,0.5,2,16,1,16,8,0.5,< 0.03,16,16,0.5
Cc1cccc(NS(=O)(=O)c2ccc3c(c2)NC(=O)C(C)S3)c1C (stereo not given),16,16,> 256,2,> 256,> 256,64,< 0.03,> 256,> 256,> 64
Cc1c(CC(=O)O)c(=O)oc2c(C)c3occ(-c4ccc(Br)cc4)c3cc12,16,2,> 256,2,> 256,> 256,2,> 64,> 256,> 256,1
O=C(Nc1ccc(-c2nc3ccccc3[nH]2)cc1)c1ccc([N+](=O)[O-])o1,8,4,128,0.125,32,256,0.25,0.06,32,12,0.5
Cc1c(CC(=O)NCCC(=O)O)c(=O)oc2c(C)c3occ(-c4ccc(Cl)cc4)c3cc12,2.5,2.5,> 256,2.5,> 256,> 256,1.25,> 64,> 256,> 256,1
O=C1c2cccc3cccc(c23)C(=O)N1CCN1CCN(CCc2ccccc2)CC1,16,0.5,> 256,1,> 256,> 256,1,4,> 256,> 256,4
CCC1Sc2ccc(S(=O)(=O)Nc3c(C)cc(C)cc3C)cc2NC1=O (stereo not given),32,> 64,> 256,2,> 256,> 256,64,< 0.03,> 256,> 256,> 64
Cn1c(/C=C/c2ccc([N+](=O)[O-])o2)nc2ccccc2c1=O,1,0.5,2,1,> 256,16,2,< 0.03,> 256,> 256,1
Cc1ccc(N2C(=O)c3ccc([N+](=O)[O-])c4c([N+](=O)[O-])ccc(c34)C2=O)cc1,2.5,2.5,> 256,5,> 256,> 256,2.5,4,> 256,> 256,4
CC[C@@H](C)[C@H](NC(=O)Cc1c(C)c2cc3c(-c4ccc(Cl)cc4)coc3c(C)c2oc1=O)C(=O)O,2.5,2.5,> 256,2.5,> 256,> 256,2.5,> 64,> 256,> 256,1
O=C1c2cc([N+](=O)[O-])cc3cc([N+](=O)[O-])cc(c23)C(=O)N1c1cccc2ccccc12,0.125,0.125,> 256,1.25,> 256,> 256,2.5,4,> 256,> 256,4
Cc1c(CC(=O)NCC(=O)O)c(=O)oc2c(C)c3occ(-c4ccc(Cl)cc4)c3cc12,1.25,1.25,> 256,1.25,> 256,> 256,1.25,> 64,> 256,> 256,1
O=C(Nc1nnc(-c2ccc(Cl)cc2)o1)c1cccc(Cl)c1,0.125,0.125,> 256,0.5,> 256,> 256,0.25,0.5,> 256,> 256,0.5
